# High-throughput results deposited in PubChem by several laboratories.
# Shown are actives, neighbours in structure and some others; about 1.6% of the full set was active somewhere.
# PfGluPho inh = PfG6PD (Plasmodium falciparum) enzyme inhibition; inhibition, % at 20 µM; PfGluPho enzyme, NADPH resazurin-diaphorase fluorescence; 0.78% of 350,000 active; AID 504690;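 active = inhibition reaching at least a set limit at 20 µM in the primary screen, cut at about 59% in these data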;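 note: 0% = DMSO wells with substrate and 100% = DMSO wells lacking glucose-6-phosphate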
# T cell modulator = T cell immune modulators affecting CD8 T cell-vesicle binding | 2C CD8+ T cell-vesicle binding, flow cytometry; active compounds read low | response (vesicle binding), % at 7 µM | 0.068% of 330,000 active | AID 2052;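 active = response, share of CD8 T cells binding vesicles, and their 90th percentile fluorescence all below set limits, cut at about 80% in these data, passing the limit was not always enough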;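 note: values below 100% mean blocked vesicle binding to the CD8+ T cells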
#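 Assay system – 2C mouse CD8+ T cells · Also added – QL9-loaded Drosophila micro-vesicles · Timing – Cell–vesicle co-incubation 1.5 h at 37 °C, staining 20 min on ice · Signal – flow cytometry of vesicle-bound cells · Measure – percent CD8+ FL2 mean versus row control · Controls – Peptide-free naked vesicles (low) and QL9 vesicles with 0.7% DMSO vehicle (high)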
# PKA-R2B activ = PKA-R2B complex activation; P22694+P31323; PKA-R2B holoenzyme dissociation, Cy5-IP20 fluorescence polarization; R2B truncated from residue 108, S112A mutant; 0% DMSO only, 100% 113 µM cGMP; activation, % at 11.4 µM; 0.079% of 340,000 active;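 active = activation above a cutoff set at the mean over all compounds plus 3 SD, cut at about 18% in these data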;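 note: higher means more holoenzyme dissociation and a rise in polarization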
# ATG4B inh = blocks human ATG4B protease cleavage of LC3 substrate | Q9Y4P1 | ATG4B cleavage of LC3-PLA2, NBD-HPC fluorescence, 1 h | inhibition, % at 8.33 µM | 0.51% of 340,000 active | AID 504462; in the data active = inhibition above about 40%
# Target sequence (Q9Y4P1 whole entry, looked up): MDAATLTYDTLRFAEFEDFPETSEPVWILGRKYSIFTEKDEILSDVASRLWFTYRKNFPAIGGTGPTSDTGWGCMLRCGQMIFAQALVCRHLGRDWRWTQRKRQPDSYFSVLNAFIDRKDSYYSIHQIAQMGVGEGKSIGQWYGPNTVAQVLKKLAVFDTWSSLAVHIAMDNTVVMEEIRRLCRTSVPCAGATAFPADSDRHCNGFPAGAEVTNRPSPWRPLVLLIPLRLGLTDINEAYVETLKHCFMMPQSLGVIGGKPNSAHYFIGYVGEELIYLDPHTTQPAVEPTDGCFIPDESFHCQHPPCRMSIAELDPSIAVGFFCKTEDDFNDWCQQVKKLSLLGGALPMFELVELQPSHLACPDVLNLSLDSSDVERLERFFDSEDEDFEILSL
# PKA-R1A activ = PKA-R1A complex activation; P00514+P68181; AID 504707; 0.083% of 340,000 active; activation, % at 11.4 µM; PKA-R1A dissociation, Cy5-IP20 fluorescence polarization; scaled: DMSO 0%, 113 µM cGMP 100%;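 active = percent activation above the mean of all tested compounds plus 3 SD, cut at about 19% in these data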;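 note: higher means more PKAc released from R1A so a rise in polarization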
# HKDC1 inh = inhibitors of human hexokinase HKDC1 | Q2TB90 | recombinant HKDC1, G6PDH/diaphorase resazurin coupled fluorescence | inhibition, % at 20 µM | 0.16% of 340,000 active | AID 493160;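 active = inhibition above about 35% when tested at 20 µM, limit read from the data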;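 note: plate controls were DMSO wells with enzyme for no effect and DMSO wells lacking enzyme for full effect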
#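 Assay system: recombinant HKDC1 hexokinase; detection: coupled resazurin fluorescence, excitation 525 nm, emission 613 nm; benchmarks: DMSO-plus-enzyme-mix negative control, buffer-substituted positive control; compound dosing: single 20 µM dose; schedule: 90 min at room temperature in dark; also added: glucose plus 1 mM ATP as hexokinase substrates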
# ATG4B confirm = ATG4B (human) inhibition, single-dose confirmed; shares compounds with ATG4B inh; ATG4B protease fluorescent substrate cleavage assay; inhibition, % at 8.33 µM; 92% of 320 active; AID 504757; in the data active = inhibition above about 39%
# PLA2 ctr = PLA2 (human) inhibition in ATG4B counter-screen. shares compounds with ATG4B inh. purified PLA2, NBD-C6-HPC fluorescence, 45 min. inhibition, % at 8.33 µM. 66% of 1,600 active; in the data active = inhibition above about 50%
# Target sequence (P04054 whole entry, looked up): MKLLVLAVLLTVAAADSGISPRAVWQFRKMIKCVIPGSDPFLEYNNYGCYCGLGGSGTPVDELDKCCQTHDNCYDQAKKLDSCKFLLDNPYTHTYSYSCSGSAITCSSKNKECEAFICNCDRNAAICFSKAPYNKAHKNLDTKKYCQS
# Starred values were filed as active, the others as inactive; i = inactive; . = no result shown.
SMILES,PfGluPho inh,T cell modulator,PKA-R2B activ,ATG4B inh,PKA-R1A activ,HKDC1 inh,PLA2 ctr,others
Cn1c(CNC(=O)c2ccc3c(c2)OCO3)nnc1SCC(=O)Nc1ccc(F)cc1F,0,302,-1,-6,-2,-7,.,
Cc1nc2c(C(=O)NCCC(C)C)c[nH]n2c(=O)c1Cc1ccccc1F,-19,785,-12,51*,-6,-6,63*,
Nc1c(-c2ccccc2)c(CSc2nc3ccccc3[nH]2)nn1-c1cccc(Cl)c1,-2,271,-5,43*,5,-3,58*,
S=C(Nc1cccc(Cl)c1)Nc1ccccc1Oc1ccccc1,-2,194,4,86*,8,13,88*,
CC(C)c1ccc(NC2CCCN(C(=O)c3ccsc3)C2)cc1 (stereo not drawn),-2,289,-3,77*,-3,7,78*,
C=CCn1c(SCC(=O)N2CCC(C)CC2)nc2c([nH]c3ccccc32)c1=O,-8,.,-9,.,-8,.,.,
CC(C)COc1ccc(CNC(=S)NCc2ccccc2)cc1,13,308,-2,64*,-1,3,76*,
Cc1c(Cl)cccc1NC(=S)NCc1ccc(F)cc1,-7,225,-3,58*,-1,-2,69*,
COc1ccccc1NC(=O)C1CCN(S(=O)(=O)c2ccc3c(c2)NC(=O)CO3)CC1,-3,389,4,10,2,5,.,
Cc1cc(C(=O)N2CCCC(C(=O)c3ccc(Oc4ccccc4)cc3)C2)n[nH]1 (stereo not drawn),10,.,6,46*,-5,-3,39,ATG4B confirm=62*
O=C1NC(=S)/C(=C\c2ccc(-c3ccccc3Cl)o2)S1,5,206,-6,65*,-8,13,8,
CC1=C(C(=O)Nc2cccc(C(=O)NCc3ccccc3C)c2)SCCO1,-6,331,-8,54*,-13,-3,64*,
CCSc1nnnn1-c1ccccc1,-31,238,-5,-13,-12,-11,.,
COc1ccc(-c2nnc(Nc3ccc(CC(N)=O)cc3)c3ccccc23)cc1,1,221,2,93*,-3,1,92*,
Clc1ccc(-c2nc(-c3cc4cc(Cl)ccc4o3)cs2)cc1,-7,304,.,7,.,-3,.,
NC(=O)c1ccc(N2CCCCCC2)c([N+](=O)[O-])c1,1,154,-7,68*,5,1,70*,
CCNc1ncnc2c1cnn2C1CCCO1 (stereo not drawn),1,.,3,5,3,-3,.,
O=C(Nc1nc(-c2ccc(Cl)cc2)cs1)NC1CCCCC1,1,488,-5,64*,-13,2,73*,
O=C(NC(Cc1ccccc1)C(=O)O)OCC1c2ccccc2-c2ccccc21 (stereo not drawn),-38,319,-13,44*,1,0,63*,
O=C(Nc1ccc(Cl)cn1)c1cccc(S(=O)(=O)N2CCCCC2)c1,15,.,-9,-1,1,-3,.,
Cn1cc(S(=O)(=O)N2CCCC2)cc1C(=O)NCCc1ccccc1,-5,986,0,-10,-2,0,.,
S=c1[nH]c(-c2ccccc2)cn1/N=C/c1ccc(Br)cc1,29,i,6,10,3,-2,.,
Cc1ccc(C)c(C(=O)COC(=O)c2n[nH]c3ccccc23)c1,27,541,-2,-4,5,-1,.,
COC(=O)c1ccc(N2CCN(C)CC2)c(NC(=O)c2ccc(-c3ccc(Cl)cc3)o2)c1,23,238,4,6,-12,-6,.,
Cc1occc1C(=O)N1CCCC(Nc2ccc(C(C)C)cc2)C1 (stereo not drawn),8,238,-1,50*,-1,0,58*,
SMILES,PfGluPho inh,T cell modulator,PKA-R2B activ,ATG4B inh,PKA-R1A activ,HKDC1 inh,PLA2 ctr,others
CCc1ccccc1NC(=S)/N=C(\N)Nc1nc(C)c2cc(C)ccc2n1,4,295,-7,80*,-6,-2,82*,
NC(=O)c1ccc(OCC(F)(F)C(F)(F)C(F)(F)C(F)(F)C(F)(F)C(F)F)cc1,13,131,-9,91*,-10,-3,92*,
CCc1ccc2c(c1)C(C)=CC(C)(C)N2,7,173,12,-2,4,-3,.,
COc1ccc(C(CC(=O)NCc2ccccc2)C(C)C)cc1 (stereo not drawn),-6,245,-6,46*,-3,0,44,ATG4B confirm=59*
Cc1ccc(Cl)cc1N1CCN(C(=O)CSc2nnc3n2C(C)(C)Cc2ccccc2-3)CC1,8,259,1,44*,-11,-12,69*,
CCC(C)(C)C1CCc2c(sc(NC(=O)c3ccccc3C(=O)O)c2C#N)C1 (stereo not drawn),-12,341,-2,71*,8,8,87*,
COc1ccc(Br)cc1CNC(=O)C1CCN(S(=O)(=O)N2CCC(C)CC2)CC1,0,318,2,42*,-6,-6,42,ATG4B confirm=67*
CSc1ccccc1C(=O)C1CCCN(C(=O)c2cccc(Cn3cccn3)c2)C1 (stereo not drawn),-20,.,2,.,4,.,.,
NC(=O)CSc1nc2ccc([N+](=O)[O-])cc2[nH]1,0,578,-2,42*,6,-2,40,ATG4B confirm=69*
CCN(CC)CCCN1C=C2C(=O)C(C)(OC(=O)CCc3ccccc3)C(=O)C=C2C=C1c1ccc(C#N)cc1 (stereo not drawn),30,i,-3,-2,-2,13,.,
Oc1ccccc1-c1cc(-c2ccccc2Cl)[nH]n1,-6,228,-11,56*,-11,5,68*,
COc1ccc2c(c1)n([O-])c1c([n+]2=O)CCC1,26,640,.,-1,.,4,.,
COc1ccc(C#Cc2ccc3c(c2)c(=O)c2ccccc2n3C)cc1,41,557,-5,-12,-18,0,.,
Cc1ccc2nc(COC(=O)c3cccnc3Cl)cc(=O)n2c1,18,.,-1,.,5,.,.,
CCCCCCCOC(=O)C[N+](C)(C)CCOC1CC2CCC1(C)C2(C)C (stereo not drawn),-3,.,-1,53*,-2,-7,41,ATG4B confirm=48*
CCN1C(=O)[C@H]2[C@@H](c3ccc(C)cc3)N[C@]3(CCCN(Cc4ccccc4)C3=O)[C@H]2C1=O,3,.,-3,.,-10,.,.,
